In the library only some 3.9% were active in any assay of this set; here they are far more common.
M1 ag – agonists of human M1 muscarinic receptor | activation, % at 3 µM | CHO-K1 hM1, Fluo-8 calcium fluorescence, agonist mode; 0% DMSO, 100% acetylcholine EC100 | P11229 | actives 0.33% (n = 360,000) | AID 588814;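 active = activation above the run's mean compound activation plus 3 SD, cut at about 16% in these data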;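 also: peak over basal fluorescence ratio within a 140 s kinetic read after compound addition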
CHRM1 PAM – potentiates human M1 receptor response to acetylcholine; CHO-K1 hM1, Fluo-8 calcium fluorescence, ACh EC20; 0% = ACh EC20, 100% = maximal ACh; activation, % at 3 µM; actives 0.088% (n = 360,000); in the data active = activation above about 19%, passing the limit was not always enough
TAAR1 antagonist – human TAAR1 antagonism; Q96RJ0; CHO RD-HGA16 TAAR1, Fluo-8 calcium fluorescence, antagonist; inhibition, % at 3 µM; actives 1.5% (n = 360,000);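 active = inhibition above a per-plate cutoff, the mean inhibition of test compounds on that plate plus 3 SD, cut at about 49% in these data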;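 also: 0% = DMSO plus EC80 beta-PEA response and 100% = DMSO alone without agonist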
Target sequence (Q96RJ0 whole entry, looked up): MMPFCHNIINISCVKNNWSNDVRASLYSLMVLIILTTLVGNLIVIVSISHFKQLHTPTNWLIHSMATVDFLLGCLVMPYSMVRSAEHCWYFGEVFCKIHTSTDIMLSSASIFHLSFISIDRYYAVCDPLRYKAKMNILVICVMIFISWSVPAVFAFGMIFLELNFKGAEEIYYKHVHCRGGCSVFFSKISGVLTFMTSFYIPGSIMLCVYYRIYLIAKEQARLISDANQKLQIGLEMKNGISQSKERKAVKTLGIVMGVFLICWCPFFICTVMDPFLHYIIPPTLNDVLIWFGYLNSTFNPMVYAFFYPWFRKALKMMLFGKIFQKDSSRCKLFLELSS
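Assay system: CHO-derived RD-HGA16 cells stably expressing human TAAR1 plus Gα16. Timing: 140 s kinetic read after compound, 140 s after agonist. Technique: kinetic Fluo-8 calcium fluorescence measurement. Measure: % inhibition of agonist calcium response.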
HTR2A ag – mouse HTR2A agonism via beta-arrestin recruitment. CHO-K1 mHTR2A beta-arrestin complementation, luminescence; percent of 30 µM serotonin response. actives 0.66% (n = 360,000). AID 624169. activation, % at 7.6 µM. P35363;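 active = activation above a run cutoff, the mean activation of all tested compounds plus 3 SD, cut at about 14% in these data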;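 also: 0% = plate median of compound wells and 100% = 30 µM serotonin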
M1 antag – antagonists of human M1 muscarinic receptor; CHO-K1 hM1, Fluo-8 calcium fluorescence, ACh EC80 antagonist; P11229; actives 1.3% (n = 360,000); inhibition, % at 3 µM;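 active = percent inhibition above its own plate's cutoff, namely the mean of that plate's compound wells plus 3 SD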;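 also: peak over basal fluorescence ratio during 140 s after agonist addition; 0% = ACh EC80 plus DMSO and 100% = DMSO alone without agonist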
TAAR1 agonist – agonists of human TAAR1 | Q96RJ0 | CHO RD-HGA16 TAAR1, Fluo-8 calcium fluorescence; vehicle wells 0%, saturating PEA agonist 100% | activation, % at 3 µM | actives 0.99% (n = 360,000);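 active = activation above the mean activation of all test compounds in the run plus 3 SD, cut at about 38% in these data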
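Test system: RD-HGA16 (CHO) cells co-expressing Gα16 and hTAAR1 | Doses: Single dose, 3 µM | Schedule: 17-24 h seeding, 75 min 37 °C dye, 30 min RT | Evaluation: % activation from peak over basal fluorescence ratio, DMSO-to-PEA scaled | Technique: Kinetic Fluo-8 calcium fluorescence | Benchmarks: Low control DMSO, high control PEA (EC100)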
Active calls of the source: *; x = not tested or not shown.

SMILES	M1 ag	CHRM1 PAM	TAAR1 antagonist	HTR2A ag	M1 antag	TAAR1 agonist
COc1cccc(NC(=O)CSc2nnc(-c3ccc(C)cc3)o2)c1	-1	-4	51*	-2	-3	61*
CN1OC[C@@H]2CN(C(=O)c3ccc([N+](=O)[O-])cc3)[C@H](c3ccccc3Br)C[C@@H]21	x	x	-28	x	x	0
CCOC(=O)N1CCC(NCCNC(=O)c2ccc(Cl)cc2)CC1	22*	-2	0	3	7	8
O=C(NCc1ccccc1)[C@H]1CCCN1C(=O)[C@H]1CCCN1C(=O)c1ccc(F)c(F)c1	x	x	-10	x	x	0
COc1ccc(CNC(=O)c2cccc3c(-c4cccc(C(N)=O)c4)coc23)cc1OC	5	-19	56*	7	39*	21
Cc1nn(C2CCS(=O)(=O)C2)c(Cl)c1/C=C/C(=O)OCC(=O)Nc1ccccc1OC(F)F (stereo not drawn)	-2	0	4	3	0	2
O=C(CSc1ccc(-c2cccnc2)nn1)Nc1ccccc1C(F)(F)F	-2	3	-27	1	-6	3
COCCN(C(=O)COC(=O)CCS(=O)(=O)c1ccccc1)c1c(N)n(Cc2ccccc2)c(=O)[nH]c1=O	2	3	-2	-3	-3	0
Cc1ccc2nc(NC(=O)C3CCCN(S(=O)(=O)c4cccc5nsnc45)C3)sc2c1 (stereo not drawn)	-2	6	26	2	-4	6
CN(C)CCOC1c2ccccc2CSc2ccccc21 (stereo not drawn)	-8	-25	6	-9	99*	17
Cc1c(C(=O)NCc2cccc(Cl)c2)sc(=O)n1Cc1ccc(F)cc1	-4	-7	18	-8	-1	2
COCCCN1CCN(C2Cc3ccccc3Sc3ccc(Cl)cc32)CC1 (stereo not drawn)	-6	-23	6	-3	47*	11
Cc1cccc(OCCC(=O)Nc2ccc(Cl)cc2F)c1	-5	-2	-1	0	-3	9
CS(=O)(=O)c1ccc(C(=O)OCC(=O)N(CCc2ccccc2)Cc2ccccc2)cc1	-4	2	x	-3	-1	x
COc1ccccc1N1CCN(c2ccc3c(c2)S(=O)(=O)c2cccc(C(=O)NCC4CC4)c2C3=O)CC1	-1	-20	54*	4	25	13
COCCCNC(=S)N1CCN(c2nc(-c3ccc(Cl)cc3)cs2)CC1	1	-18	62*	-9	33	4
CN(C)c1ccc(C(=O)OCC#CCSc2nnc(-c3cccc4ccccc34)o2)cc1	-3	9	-1	-1	-17	17
C=CCOC(=O)C(C#N)c1nc2ccccc2nc1N1CCN(c2ccccc2OC)CC1 (stereo not drawn)	-3	-7	49*	5	8	8
Cc1cc(OCCN2CCC(Cc3ccccc3)CC2)ccc1[N+](=O)[O-]	-6	-31	-9	-7	101*	26
CC(NC(=O)c1ccc(Cl)c(S(=O)(=O)N2CCCCCC2)c1)c1cccnc1 (stereo not drawn)	-7	-27	4	5	37*	-1
CCc1ccc(C2C(C#N)=C(N)SC(N)=C2C#N)cc1	17*	-18	32	-1	20	43*
Cc1cccc(/C=C\c2nc3ccccc3c(=O)[nH]2)c1	4	-1	4	-5	5	2
COC(=O)C1=C(C)N(C)C(=NCc2ccc3c(c2)OCO3)NC1c1ccc(Cl)cc1 (stereo not drawn)	x	x	8	x	x	5
CCC(=O)N1CCN(c2ccc(NC(=O)COc3ccccc3Cl)cc2)CC1	0	-5	16	-2	1	21
Cc1cc(C)nc(N2CCCC(C(=O)Nc3ccc4c(c3)OCO4)C2)n1 (stereo not drawn)	-7	-10	67*	0	-1	38*
Cc1cccc(C)c1OCC(=O)Nn1c(COc2ccccc2)nc2ccccc2c1=O	-3	-10	51*	-7	16	6

Assay outcomes as filed in PubChem BioAssay.
